Data taken from ChEMBL document CHEMBL1156750 (Bioorg Med Chem Lett, 2009).
The source made the active and inactive calls. The rule behind the calls is not given here.

How the values were obtained:
[1] = biological target: 5-hydroxytryptamine receptor 2B (Homo sapiens) (UniProt P41595); assay: Inhibition of human 5-HT2B receptor at 10 uM
Rattus norvegicus [2] = assay: Anticoagulant activity against Sprague-Dawley rat carotid artery thrombosis induced by FeCl2 in aspirin-treated rats assessed as decreasing thrombosis weight at 30 mg/kg, po; set-up: scale not given: the % may be the effect or the level left
Plasma [3] = assay: Anticoagulant activity in human plasma assessed as concentration required to double the prothrombin based clotting time after 30 seconds; format: functional
Outline: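 Human plasma prothrombin-based clotting time; value is the inhibitor concentration that doubles the clotting time, averaged from two independent determinations.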

[4] = biological target: D(1A) dopamine receptor (Homo sapiens) (UniProt P21728); assay: Inhibition of human dopamine D1 receptor at 10 uM
Chain of D(1A) dopamine receptor (Homo sapiens) (P21728 whole entry): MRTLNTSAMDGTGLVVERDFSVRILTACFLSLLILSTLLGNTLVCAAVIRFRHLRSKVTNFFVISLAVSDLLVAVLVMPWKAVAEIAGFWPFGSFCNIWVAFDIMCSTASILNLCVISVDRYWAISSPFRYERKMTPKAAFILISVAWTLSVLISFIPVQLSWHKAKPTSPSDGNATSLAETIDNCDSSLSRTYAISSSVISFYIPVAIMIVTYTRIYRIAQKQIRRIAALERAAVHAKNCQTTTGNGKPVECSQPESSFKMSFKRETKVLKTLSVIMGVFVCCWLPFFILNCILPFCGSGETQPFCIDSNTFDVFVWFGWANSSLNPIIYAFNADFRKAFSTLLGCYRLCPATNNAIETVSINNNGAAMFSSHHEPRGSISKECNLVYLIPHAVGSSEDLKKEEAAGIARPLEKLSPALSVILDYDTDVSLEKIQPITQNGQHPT

Rattus norvegicus [5] = species on record: Rattus norvegicus; assay: Inhibition of rat Kainate receptor at 10 uM
[6] = biological target: D(2) dopamine receptor (Homo sapiens) (UniProt P14416); assay: Inhibition of human dopamine D2S receptor at 10 uM
Chain of D(2) dopamine receptor (Homo sapiens) (P14416 whole entry): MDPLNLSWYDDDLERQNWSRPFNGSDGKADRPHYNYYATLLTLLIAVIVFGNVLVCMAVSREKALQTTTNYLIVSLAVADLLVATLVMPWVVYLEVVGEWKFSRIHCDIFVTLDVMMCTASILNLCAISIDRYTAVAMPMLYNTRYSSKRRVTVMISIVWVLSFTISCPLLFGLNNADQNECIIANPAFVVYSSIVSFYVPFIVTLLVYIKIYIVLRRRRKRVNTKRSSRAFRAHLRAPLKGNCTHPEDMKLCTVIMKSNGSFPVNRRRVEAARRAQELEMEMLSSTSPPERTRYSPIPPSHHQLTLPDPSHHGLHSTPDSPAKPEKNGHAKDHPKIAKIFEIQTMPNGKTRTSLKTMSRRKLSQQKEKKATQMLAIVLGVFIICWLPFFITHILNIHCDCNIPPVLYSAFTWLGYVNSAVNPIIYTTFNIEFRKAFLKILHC

[7] = biological target: Histamine H2 receptor (Cavia porcellus) (UniProt P47747); assay: Inhibition of guinea pig H2 receptor at 10 uM
Chain of Histamine H2 receptor (Cavia porcellus) (P47747 whole entry): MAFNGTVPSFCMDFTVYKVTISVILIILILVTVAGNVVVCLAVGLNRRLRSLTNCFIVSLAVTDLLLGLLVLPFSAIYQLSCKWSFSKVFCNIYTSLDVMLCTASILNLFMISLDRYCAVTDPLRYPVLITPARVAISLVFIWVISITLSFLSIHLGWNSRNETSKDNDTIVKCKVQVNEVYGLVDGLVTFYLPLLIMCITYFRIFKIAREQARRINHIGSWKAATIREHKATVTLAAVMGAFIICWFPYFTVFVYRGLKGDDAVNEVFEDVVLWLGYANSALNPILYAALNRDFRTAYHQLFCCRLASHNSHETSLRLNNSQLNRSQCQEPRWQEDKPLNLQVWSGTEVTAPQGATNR

Plasma [8] = assay: Anticoagulant activity in Sprague-Dawley rat plasma assessed as concentration required to double the prothrombin based clotting at 30 mg/kg, id; format: functional; settings: route intraduodenal
[9] = biological target: Estrogen receptor (Homo sapiens) (UniProt P03372); assay: Inhibition of human ERalpha at 10 uM
[10] = biological target: Progesterone receptor (Homo sapiens) (UniProt P06401); assay: Inhibition of human PR at 10 uM
Rattus norvegicus [11] = assay: Anticoagulant activity against […] Sprague-Dawley rat carotid artery thrombosis assessed as decreasing thrombosis weight at 10 mg/kg, po; format: functional; set-up: scale not given: the % may be the effect or the level left
Outline: (§1)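 Rat carotid artery thrombosis: vehicle (PEG-400) or compound given by 1 mL/kg gavage at 0 min (5, 10, 15, 30 mg/kg; n = 5, 6, 6, 4; vehicle n = 8), with aspirin 10 mg/kg iv 15 min before FeCl2. Rats anesthetized at 30 min. 50% FeCl2 applied topically at 60 min for 10 min. Thrombus weight taken 1 h later. ANOVA with Dunnett's test.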

Rattus norvegicus [12] = species on record: Rattus norvegicus; assay: Inhibition of rat GABA transporter at 10 uM
Rattus norvegicus [13] = assay: Anticoagulant activity in Fecl2-induced Sprague-Dawley rat vena cava thrombosis model assessed as inhibition of thrombus weight at 15 mg/kg, po; format: functional
Outline: (§2)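 Rat vena cava thrombosis: vehicle (PEG-400) or compound at 5, 10, 15, 30 mg/kg (n = 5 per group) given by 1 mL/kg gavage at 0 min. Rats anesthetized at 30 min. 15% FeCl2 applied topically to the vena cava at 60 min for 2 min. Thrombus weight determined 1 h after FeCl2.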

Rattus norvegicus [14] = species on record: Rattus norvegicus; assay: Inhibition of rat 5-HT receptor at 10 uM
Rattus norvegicus [15] = assay: Anticoagulant activity against Sprague-Dawley rat arterial thrombosis model induced by topical application of Fecl2; format: functional; settings: Rattus norvegicus, Sprague-Dawley, oral; outline: as §1
[16] = biological target: Adrenergic receptor alpha-2 (Rattus norvegicus) (UniProt P22086+P19328+P22909); assay: Inhibition of rat alpha-2 adrenergic receptor at 10 uM
Rattus norvegicus [17] = assay: Anticoagulant activity against Sprague-Dawley rat carotid artery thrombosis induced by FeCl2 in aspirin-treated rats assessed as decreasing thrombosis weight at 15 mg/kg, po; set-up: scale not given: the % may be the effect or the level left
[18] = biological target: Cholecystokinin receptor type A (Homo sapiens) (UniProt P32238); assay: Inhibition of human CCKA receptor at 10 uM
Homo sapiens = species on record: Homo sapiens; assay: Inhibition of human sst receptor at 10 uM
Rattus norvegicus [19] = species on record: Rattus norvegicus; assay: Inhibition of rat chloride channel at 10 uM
[20] = biological target: Glucocorticoid receptor (Homo sapiens) (UniProt P04150); assay: Inhibition of human GR at 10 uM
Chain of Glucocorticoid receptor (Homo sapiens) (P04150 whole entry): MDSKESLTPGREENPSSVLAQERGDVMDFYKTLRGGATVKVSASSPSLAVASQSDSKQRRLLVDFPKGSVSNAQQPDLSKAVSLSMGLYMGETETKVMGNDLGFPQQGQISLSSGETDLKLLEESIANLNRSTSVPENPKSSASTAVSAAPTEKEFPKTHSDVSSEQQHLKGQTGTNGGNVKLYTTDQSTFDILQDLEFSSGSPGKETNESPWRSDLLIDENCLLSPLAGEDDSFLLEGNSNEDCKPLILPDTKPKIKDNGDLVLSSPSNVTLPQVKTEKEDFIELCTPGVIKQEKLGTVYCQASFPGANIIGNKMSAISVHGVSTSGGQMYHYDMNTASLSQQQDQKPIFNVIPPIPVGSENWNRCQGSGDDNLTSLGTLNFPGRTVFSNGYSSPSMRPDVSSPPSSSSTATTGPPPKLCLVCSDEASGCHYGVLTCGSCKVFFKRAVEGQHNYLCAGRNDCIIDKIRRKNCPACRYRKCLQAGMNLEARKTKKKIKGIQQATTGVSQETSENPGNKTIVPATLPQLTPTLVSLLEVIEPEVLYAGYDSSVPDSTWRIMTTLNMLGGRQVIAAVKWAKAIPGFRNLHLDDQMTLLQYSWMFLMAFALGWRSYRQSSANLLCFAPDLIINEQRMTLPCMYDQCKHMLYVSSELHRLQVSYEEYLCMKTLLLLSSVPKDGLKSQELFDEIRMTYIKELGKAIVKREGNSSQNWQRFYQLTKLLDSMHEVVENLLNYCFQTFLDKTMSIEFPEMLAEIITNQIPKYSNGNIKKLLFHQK

Trypsin = Trypsin (Homo sapiens, UniProt P07477+P07478+P35030); assay: Inhibition of human trypsin; format: protein assay
[21] = biological target: Adenosine receptor A1 (Homo sapiens) (UniProt P30542); assay: Inhibition of human A1 receptor at 10 uM
Chain of Adenosine receptor A1 (Homo sapiens) (P30542 whole entry): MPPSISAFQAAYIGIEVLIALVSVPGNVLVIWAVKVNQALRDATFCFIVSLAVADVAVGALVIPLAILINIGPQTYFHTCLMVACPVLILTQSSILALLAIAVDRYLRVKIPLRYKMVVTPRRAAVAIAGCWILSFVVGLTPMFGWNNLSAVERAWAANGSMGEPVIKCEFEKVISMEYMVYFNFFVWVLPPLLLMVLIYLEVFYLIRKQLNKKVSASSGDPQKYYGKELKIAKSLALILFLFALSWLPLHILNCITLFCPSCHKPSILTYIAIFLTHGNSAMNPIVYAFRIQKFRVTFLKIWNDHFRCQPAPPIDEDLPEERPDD

[22] = Inhibition of sodium channel
[23] = biological target: Adrenergic receptor alpha-1 (Rattus norvegicus) (UniProt P15823+P23944+P43140); assay: Inhibition of rat alpha-1 adrenergic receptor at 10 uM
Rattus norvegicus [24] = species on record: Rattus norvegicus; assay: Inhibition of rat sodium channel site2 at 10 uM
[25] = biological target: 5-hydroxytryptamine receptor 1A (Homo sapiens) (UniProt P08908); assay: Inhibition of human 5-HT1A receptor at 10 uM
Chain of 5-hydroxytryptamine receptor 1A (Homo sapiens) (P08908 whole entry): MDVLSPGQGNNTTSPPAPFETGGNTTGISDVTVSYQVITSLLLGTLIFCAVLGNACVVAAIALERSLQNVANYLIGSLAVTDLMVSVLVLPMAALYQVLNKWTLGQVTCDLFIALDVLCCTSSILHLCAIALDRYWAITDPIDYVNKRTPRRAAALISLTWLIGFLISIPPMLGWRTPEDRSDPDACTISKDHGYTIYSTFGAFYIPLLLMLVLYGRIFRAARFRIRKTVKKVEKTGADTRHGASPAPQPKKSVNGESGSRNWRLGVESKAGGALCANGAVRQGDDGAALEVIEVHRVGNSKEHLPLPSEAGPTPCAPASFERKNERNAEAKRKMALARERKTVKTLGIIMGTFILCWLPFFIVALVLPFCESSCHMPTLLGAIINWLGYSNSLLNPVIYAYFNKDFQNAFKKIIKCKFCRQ

Rattus norvegicus [26] = assay: Anticoagulant activity in Fecl2-induced po dosed Sprague-Dawley rat vena cava thrombosis model assessed as inhibition of thrombus weight; format: functional; outline: as §2
[27] = biological target: Beta-2 adrenergic receptor (Homo sapiens) (UniProt P07550); assay: Inhibition of human beta-2 adrenergic receptor at 10 uM
Chain of Beta-2 adrenergic receptor (Homo sapiens) (P07550 whole entry, looked up): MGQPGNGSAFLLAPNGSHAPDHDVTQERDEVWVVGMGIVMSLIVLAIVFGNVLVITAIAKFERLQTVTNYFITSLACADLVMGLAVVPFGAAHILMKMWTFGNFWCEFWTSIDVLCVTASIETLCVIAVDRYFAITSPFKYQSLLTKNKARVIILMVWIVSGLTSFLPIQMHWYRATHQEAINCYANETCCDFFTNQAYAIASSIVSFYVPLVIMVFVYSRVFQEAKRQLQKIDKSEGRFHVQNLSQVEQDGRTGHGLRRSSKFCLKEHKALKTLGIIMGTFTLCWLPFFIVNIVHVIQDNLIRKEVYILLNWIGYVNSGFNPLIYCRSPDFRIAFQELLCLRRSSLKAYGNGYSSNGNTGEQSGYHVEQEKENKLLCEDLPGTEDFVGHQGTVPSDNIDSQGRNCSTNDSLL

[28] = biological target: Muscarinic acetylcholine receptor (Rattus norvegicus) (UniProt P08482+P08483+P08485+P08911+P10980); assay: Inhibition of rat muscarinic receptor at 10 uM
[29] = biological target: Histamine H1 receptor (Cavia porcellus) (UniProt P31389); assay: Inhibition of guinea pig H1 receptor
Rattus norvegicus [30] = species on record: Rattus norvegicus; assay: Inhibition of rat Opiate receptor at 10 uM
[31] = biological target: Sodium-dependent noradrenaline transporter (Homo sapiens) (UniProt P23975); assay: Inhibition of human NE transporter at 10 uM
Chain of Sodium-dependent noradrenaline transporter (Homo sapiens) (P23975 whole entry): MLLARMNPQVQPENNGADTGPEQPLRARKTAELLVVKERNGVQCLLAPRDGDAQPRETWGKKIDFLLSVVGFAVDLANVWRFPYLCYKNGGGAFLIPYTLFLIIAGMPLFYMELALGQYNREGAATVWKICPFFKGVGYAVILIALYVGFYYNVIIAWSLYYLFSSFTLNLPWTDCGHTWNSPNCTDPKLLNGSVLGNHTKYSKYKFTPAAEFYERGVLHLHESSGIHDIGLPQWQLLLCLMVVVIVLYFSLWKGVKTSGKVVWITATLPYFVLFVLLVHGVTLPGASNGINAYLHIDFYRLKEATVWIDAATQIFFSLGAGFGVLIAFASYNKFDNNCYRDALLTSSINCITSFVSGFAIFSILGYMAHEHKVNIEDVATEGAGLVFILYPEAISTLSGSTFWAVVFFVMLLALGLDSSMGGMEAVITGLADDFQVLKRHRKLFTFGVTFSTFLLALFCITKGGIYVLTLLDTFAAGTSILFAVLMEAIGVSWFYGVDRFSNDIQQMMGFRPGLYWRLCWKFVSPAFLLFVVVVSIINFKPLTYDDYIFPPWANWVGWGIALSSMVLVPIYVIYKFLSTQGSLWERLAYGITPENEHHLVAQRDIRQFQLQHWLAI

Rattus norvegicus [32] = species on record: Rattus norvegicus; assay: Inhibition of rat AMPA receptor at 10 uM
[33] = Inhibition of human Tryptase
[34] = biological target: Sodium-dependent dopamine transporter (Rattus norvegicus) (UniProt P23977); assay: Inhibition of rat DA transporter at 10 uM
Chain of Sodium-dependent dopamine transporter (Rattus norvegicus) (P23977 whole entry): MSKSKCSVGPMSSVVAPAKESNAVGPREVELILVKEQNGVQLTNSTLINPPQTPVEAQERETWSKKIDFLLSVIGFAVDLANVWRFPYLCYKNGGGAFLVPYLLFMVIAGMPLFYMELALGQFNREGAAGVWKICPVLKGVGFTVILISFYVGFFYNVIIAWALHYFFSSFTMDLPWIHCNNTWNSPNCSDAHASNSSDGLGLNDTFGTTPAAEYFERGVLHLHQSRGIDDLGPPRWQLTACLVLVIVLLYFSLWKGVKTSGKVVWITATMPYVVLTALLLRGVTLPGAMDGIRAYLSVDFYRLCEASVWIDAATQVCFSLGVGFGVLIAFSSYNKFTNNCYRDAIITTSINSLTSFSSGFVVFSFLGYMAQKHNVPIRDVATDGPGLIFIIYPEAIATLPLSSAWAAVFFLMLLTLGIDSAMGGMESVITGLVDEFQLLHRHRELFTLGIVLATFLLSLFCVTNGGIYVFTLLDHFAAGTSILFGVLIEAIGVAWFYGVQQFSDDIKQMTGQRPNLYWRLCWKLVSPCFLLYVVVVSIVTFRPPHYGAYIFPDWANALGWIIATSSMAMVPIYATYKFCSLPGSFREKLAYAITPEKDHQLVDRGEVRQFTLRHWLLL

Rattus norvegicus [35] = species on record: Rattus norvegicus; assay: Inhibition of rat choline transporter at 10 uM
[36] = biological target: Glutamate NMDA receptor (Rattus norvegicus) (UniProt P35439+Q00959+Q00960+Q00961+Q62645+Q8VHN2+Q9R1M7); assay: Inhibition of rat NMDA receptor at 10 uM; format: protein-complex assay
[37] = biological target: Beta-1 adrenergic receptor (Homo sapiens) (UniProt P08588); assay: Inhibition of human beta-1 adrenergic receptor at 10 uM

Chain of 5-hydroxytryptamine receptor 2B (Homo sapiens) (P41595 whole entry): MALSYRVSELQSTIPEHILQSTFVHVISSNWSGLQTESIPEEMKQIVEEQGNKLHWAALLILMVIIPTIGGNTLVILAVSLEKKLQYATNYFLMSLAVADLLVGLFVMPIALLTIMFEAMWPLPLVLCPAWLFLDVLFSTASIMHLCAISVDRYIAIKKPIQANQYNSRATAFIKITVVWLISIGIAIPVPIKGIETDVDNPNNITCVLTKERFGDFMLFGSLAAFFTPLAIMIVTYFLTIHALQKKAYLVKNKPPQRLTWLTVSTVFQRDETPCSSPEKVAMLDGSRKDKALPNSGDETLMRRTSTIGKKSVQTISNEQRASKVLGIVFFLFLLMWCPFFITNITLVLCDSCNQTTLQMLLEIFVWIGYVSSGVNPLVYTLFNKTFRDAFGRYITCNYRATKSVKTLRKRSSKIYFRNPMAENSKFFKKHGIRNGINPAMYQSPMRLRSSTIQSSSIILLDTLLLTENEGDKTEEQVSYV

Cc1cc2cc(N/C(=N\C(=O)c3ccc(C(=O)N(C)C)nc3)N[C@H]3CCCCN(CC(=O)N4CCCC4)C3=O)ccc2o1
Activity [1]: inactive | Activity (Rattus norvegicus [2]): 54% | Activity (Plasma [3]): 2.5 µM | Activity [4]: inactive | Activity (Rattus norvegicus [5]): inactive | Activity [6]: inactive | Activity [7]: inactive | Activity (Plasma [8]): 3.6 µM | Activity [9]: inactive | Activity [10]: inactive | Activity (Rattus norvegicus [11]): 36% | Activity (Rattus norvegicus [12]): inactive | inhibition in vivo at 15 mg/kg (Rattus norvegicus [13]): 90% | Activity (Rattus norvegicus [14]): inactive | ED50 (Rattus norvegicus [15]): 10 mg/kg | Activity [16]: inactive | Activity (Rattus norvegicus [17]): 31% | Activity [18]: inactive | Activity (Homo sapiens): inactive | Activity (Rattus norvegicus [19]): inactive | Activity [20]: inactive | Ki (Trypsin): > 10 µM | Activity [21]: inactive | Activity [22]: inactive | Activity [23]: inactive | Activity (Rattus norvegicus [24]): inactive | Activity [25]: inactive | ED50 (Rattus norvegicus [26]): 2 mg/kg | Activity [27]: inactive | Activity [28]: inactive | Activity [29]: inactive | Activity (Rattus norvegicus [30]): inactive | Activity [31]: inactive | Activity (Rattus norvegicus [32]): inactive | Ki [33]: > 30 µM | Activity [34]: inactive | Activity (Rattus norvegicus [35]): inactive | Activity [36]: inactive | Activity [37]: inactive
